{"source": "ChEMBL document CHEMBL1782042", "about": "“Efficient microwave-assisted synthesis and antitumor activity of novel 4,4'-methylenebis[2-(3-aryl-4,5-dihydro-1H-pyrazol-5-yl)phenols]” (Eur J Med Chem, 2011)", "key": {"[1]": {"tested_on": "MOLT-4", "assay": "Cytotoxicity against human MOLT4 cells", "type": "cell-based", "in_short": "(§1)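 NCI 60 human tumour cell line screen, second stage at five concentrations (100, 10, 1.0, 0.1 and 0.01 μM). Continuous drug exposure for 48 h, with cell growth estimated by sulforhodamine B protein staining. GI50 is the drug concentration giving a 50% reduction in net protein increase relative to control cells over the incubation.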"}, "[2]": {"tested_on": "NCI-H522", "assay": "Anticancer activity against human NCI-H522 cells after 48 hrs by sulforhodamine B assay", "type": "functional", "conditions": "NCI-H522, 48 h", "in_short": "(§2)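 NCI 60-cell-line in vitro screen, second stage: five concentration levels (100, 10, 1.0, 0.1 and 0.01 μM) with 48 h continuous drug exposure. Cell growth was estimated by sulforhodamine B protein staining. GI50 is the drug concentration that gives a 50% reduction in net protein increase relative to control cells over the incubation.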"}, "[3]": {"tested_on": "TK-10", "assay": "Cytotoxicity against human TK10 cells", "type": "cell-based", "in_short": "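NCI 60 human tumour cell line screen; five concentration levels (100, 10, 1.0, 0.1 and 0.01 μM), 48 h continuous drug exposure. Cell growth estimated by sulforhodamine B (SRB) protein staining. GI50 taken as the drug concentration giving a 50% reduction in net protein increase relative to control cells over the incubation.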"}, "[4]": {"tested_on": "HOP-92", "assay": "Cytotoxicity against human HOP92 cells", "type": "cell-based", "in_short": "as §1"}, "[5]": {"tested_on": "DU-145", "assay": "Anticancer activity against human DU145 cells after 48 hrs by sulforhodamine B assay", "type": "functional", "conditions": "DU-145, 48 h", "in_short": "as §2"}, "[6]": {"tested_on": "SR", "assay": "Anticancer activity against human SR cells after 48 hrs by sulforhodamine B assay", "type": "functional", "in_short": "(§3)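 NCI 60-cell-line screen, second stage. Five concentration levels (100, 10, 1.0, 0.1 and 0.01 μM), 48 h continuous drug exposure. Cell growth was estimated by sulforhodamine B protein staining. GI50 is the concentration giving a 50% reduction in net protein increase relative to control cells over the drug incubation. Compounds entered this stage after an earlier single-dose screen.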"}, "[7]": {"tested_on": "M14", "assay": "Anticancer activity against human M14 cells after 48 hrs by sulforhodamine B assay", "type": "functional", "conditions": "M14, 48 h", "in_short": "as §2"}, "[8]": {"tested_on": "SF-268", "assay": "Cytotoxicity against human SF268 cells", "type": "cell-based", "in_short": "as §1"}, "[9]": {"tested_on": "SF-268", "assay": "Anticancer activity against human SF268 cells after 48 hrs by sulforhodamine B assay", "type": "functional", "conditions": "SF-268, 48 h", "in_short": "as §2"}, "[10]": {"tested_on": "SNB-75", "assay": "Anticancer activity against human SNB75 cells after 48 hrs by sulforhodamine B assay", "type": "functional", "conditions": "SNB-75, 48 h", "in_short": "as §3"}, "[11]": {"tested_on": "RXF 393", "assay": "Cytotoxicity against human RXF393 cells", "type": "cell-based", "in_short": "as §1"}, "[12]": {"tested_on": "Hs-578T", "assay": "Anticancer activity against human Hs578T cells after 48 hrs by sulforhodamine B assay", "type": "functional", "in_short": "as §2"}}, "data": [{"smiles": "Oc1ccc(Cc2ccc(O)c(C3CC(c4ccc(Cl)cc4)=NN3)c2)cc1C1CC(c2ccc(Cl)cc2)=NN1", "note": "(configuration not stated)", "values": [{"measurement": "LC50", "setting": "[1]", "value": "> 100", "unit": "µM"}, {"measurement": "GI50", "setting": "[2]", "value": 2950, "unit": "nM"}, {"measurement": "LC50", "setting": "[3]", "value": "> 100", "unit": "µM"}, {"measurement": "LC50", "setting": "[4]", "value": "> 100", "unit": "µM"}, {"measurement": "GI50", "setting": "[5]", "value": 3.46, "unit": "µM"}, {"measurement": "GI50", "setting": "[6]", "value": 1830, "unit": "nM"}, {"measurement": "GI50", "setting": "[7]", "value": 4.45, "unit": "µM"}, {"measurement": "LC50", "setting": "[8]", "value": "> 100", "unit": "µM"}, {"measurement": "GI50", "setting": "[9]", "value": 3.22, "unit": "µM"}, {"measurement": "GI50", "setting": "[10]", "value": 4.26, "unit": "µM"}, {"measurement": "LC50", "setting": "[11]", "value": "> 100", "unit": "µM"}, {"measurement": "GI50", "setting": "[12]", "value": 2760, "unit": "nM"}]}]}
